This is a sample that favours compounds with a hit; in the whole collection about 2.7% have one here.
PAFAH1B2 FP inh: inhibitors of human PAFAH1B2; P68402; recombinant PAFAH1B2, FP-rhodamine activity probe, fluorescence polarization; inhibition, % at 3.39 µM; actives 1.2% (n = 340,000); AID 492953;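 active means inhibition above the mean of all tested compounds plus 3 SD, cut at about 24% in these data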
Target sequence (P68402 whole entry, looked up): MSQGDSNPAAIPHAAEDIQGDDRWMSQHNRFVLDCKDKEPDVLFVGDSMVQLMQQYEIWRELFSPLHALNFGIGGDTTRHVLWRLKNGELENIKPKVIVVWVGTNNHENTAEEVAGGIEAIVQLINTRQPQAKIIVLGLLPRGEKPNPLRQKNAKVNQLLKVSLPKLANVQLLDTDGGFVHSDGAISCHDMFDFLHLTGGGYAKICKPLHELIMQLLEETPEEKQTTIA
pPAFAH inh: pPAFAH (human) enzyme inhibition | Q13093 | inhibition, % at 3.39 µM | recombinant pPAFAH, FP-rhodamine probe fluorescence polarization | actives 1.5% (n = 330,000);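 active means inhibition above the mean inhibition across the screen plus 3 SD, cut at about 25% in these data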;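 further: inhibitors block binding of the rhodamine activity-based probe so polarization drops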
ARFGAP1 inh: rat ARFGAP1 inhibition. Q62848. Arfgap1-stimulated ARF1 GTP hydrolysis, GDP FP detection. inhibition, % at 16.5 µM. actives 0.26% (n = 360,000). AID 651572;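 active means inhibition above a per-plate limit, mean inhibition of low control wells plus 3 SD, cut at about 25% in these data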
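Material – truncated rat Arfgap1 GAP domain · Buffer or medium – HEPES-based buffer, pH 7.5 · Reagent – human ARF1(Δ1-17)-GTP substrate · Dosing – 16.5 µM single point, 1.26% DMSO · Schedule – GTP hydrolysis reaction 2 h at 25 °C · Technique – GDP detection by fluorescence polarization · Benchmarks – No-Arfgap1 wells (100%) versus DMSO full-reaction wells (0%) · Repeats – single replicate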
ASAP1 inh: blocks human ASAP1-stimulated Arf1 GTP hydrolysis. Q9ULH1. GDP FP detection. actives 0.19% (n = 360,000). inhibition, % at 16.5 µM; in the data active means inhibition above about 25%
PAFAH1B3 inh: inhibitors of human PAFAH1B3; Q15102; recombinant PAFAH1B3, FP-rhodamine probe, fluorescence polarization; inhibition, % at 3.39 µM; actives 0.28% (n = 340,000);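 active means inhibition above the screen-wide average of all tested compounds plus 3 SD, cut at about 25% in these data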
Target sequence (Q15102 whole entry, looked up): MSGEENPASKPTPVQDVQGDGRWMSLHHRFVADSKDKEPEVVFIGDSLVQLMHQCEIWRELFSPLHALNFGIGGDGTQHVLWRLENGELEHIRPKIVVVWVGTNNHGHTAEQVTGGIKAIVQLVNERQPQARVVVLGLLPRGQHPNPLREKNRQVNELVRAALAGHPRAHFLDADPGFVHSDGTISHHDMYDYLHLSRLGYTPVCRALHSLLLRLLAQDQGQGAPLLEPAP
PAFAH2 inh: PAFAH2 (human) inhibition; Q99487; AID 492956; recombinant PAFAH2, FP-rhodamine activity probe, fluorescence polarization; inhibition, % at 3.39 µM; actives 0.99% (n = 340,000);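 active means inhibition above the mean over all tested compounds plus 3 SD, cut at about 30% in these data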;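 further: inhibitors block probe labeling of enzyme so polarization drops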
PAFAH2 confirm: PAFAH2 (human) inhibition, confirmed; shares compounds with PAFAH2 inh; recombinant PAFAH2, FP-rhodamine activity probe, fluorescence polarization; inhibition, % at 3.39 µM; actives 65% (n = 2,300); AID 493030;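 active means mean inhibition over three repeats above a set limit taken from the earlier primary screen, cut at about 30% in these data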;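 further: inhibitor blocks binding of rhodamine activity probe so polarization falls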
A number is an active result; – = inactive; · = no result given.

SMILES | PAFAH1B2 FP inh | pPAFAH inh | ARFGAP1 inh | ASAP1 inh | PAFAH1B3 inh | PAFAH2 inh | PAFAH2 confirm
CC(C)(C)c1nc[nH]c(=O)c1Br | – | – | – | – | – | 62.8 | 41.1
O=c1ncn(-c2ccccc2F)c2ncccc12 | – | – | – | – | – | – | ·
CC(=O)OC[C@]12CC[C@H]3[C@@](C)(CC[C@H]4C(C)(C)CCC[C@]34C)[C@@H]1CC(C1=CC(=O)OC1O)O2 (stereo partly drawn) | · | · | – | – | · | · | ·
O=C(COC(=O)c1ccccc1O)NC12CC3CC(CC(C3)C1)C2 | – | – | – | – | – | 68 | 63
COc1ccc(CCNC(=O)COC(=O)c2ccc(C)s2)cc1 | – | – | – | – | – | 55.5 | 47.2
Cc1cc(C(=O)OCC(=O)NCc2ccc(Cl)cc2Cl)c(C)o1 | – | – | – | – | – | 36.9 | –
CC1Cc2ccccc2N1S(=O)(=O)c1cccc(C(=O)OCC(=O)NCc2ccco2)c1 (stereo not drawn) | – | – | – | – | – | 33 | –
O=[N+]([O-])c1ccc(OS(=O)(=O)Cc2ccccc2)cc1 | – | – | – | – | – | – | ·
COc1ccccc1CNC(=O)COC(=O)c1cc(C)oc1C | – | – | – | – | – | – | ·
O=C(O)C(Cc1ccccc1)N1C(=O)/C(=C/C=C/c2ccco2)SC1=S (stereo not drawn) | – | · | – | – | – | 60 | 47
Cc1cnc(C(=O)Nc2nnc(SCc3c(Cl)cccc3Cl)s2)cn1 | – | – | – | – | – | 60 | 50
O=C(COC(=O)c1ccc(NS(=O)(=O)c2cccs2)cc1O)NC1CCCCC1 | – | – | – | – | – | 33.5 | –
Cc1ccc(N/N=C/c2c(O)cc(C)oc2=O)cc1 | – | – | – | – | – | – | ·
Oc1[nH]c2ccccc2c1N=Nc1nc2ccccc2s1 | – | – | – | – | – | 52 | –
COc1cc(C(=O)OCC(=O)NC2CC2)ccc1OCCC(C)C | – | – | – | – | – | 71 | 68
CC(NC(=O)COC(=O)c1cccc(S(=O)(=O)N2CCCC2)c1)c1ccccc1 (stereo not drawn) | – | – | – | – | – | 53 | 40
CCC1(C)NC(=O)N(CC(=O)Nc2sc3c(c2C(=O)OC)CCCCC3)C1=O (stereo not drawn) | – | – | – | – | – | – | ·
CC1(C)CC(NS(=O)(=O)c2ccc(F)cc2)CC(C)(C)N1 | – | – | – | – | – | – | ·
COc1ccc(CCCN2CCC(CN3CCNC(=O)C3=O)CC2)cc1OC | – | · | – | – | – | – | ·
CC(=O)Oc1cccc(-c2nc3ccccc3c(=O)o2)c1 | – | – | – | – | – | 40 | –
Cc1cc(C)cc(NS(=O)(=O)c2ccc3[nH]cc(C(=O)N4CCc5ccccc54)c(=O)c3c2)c1 | – | – | – | – | – | – | ·
O=C(Nc1cc(Cl)ccc1O)C1CC(c2ccccc2Cl)=NO1 (stereo not drawn) | – | · | – | – | – | 32.8 | –
COc1cccc(-c2nc(CS(=O)(=O)CC(=O)Nc3cccc(C(C)=O)c3)c(C)o2)c1 | – | – | – | – | – | – | ·
O=C1CCCC/C=C\C[C@H](CC(=O)N(CCO)Cc2ccccc2)C(=O)N[C@@H](Cc2ccccc2)CO1 | – | – | – | – | – | 45 | –
O=C(Nc1ccc(F)cc1F)c1ccc2c(c1)OCCO2 | – | – | – | – | – | – | ·
SMILES | PAFAH1B2 FP inh | pPAFAH inh | ARFGAP1 inh | ASAP1 inh | PAFAH1B3 inh | PAFAH2 inh | PAFAH2 confirm
Cc1ccc(C(=O)OCC(=O)NCc2cccs2)s1 | – | · | – | – | – | 65.1 | 56.7
O=C(COC(=O)c1ccco1)Nc1ccc([N+](=O)[O-])cc1Cl | – | – | – | – | – | 41 | –
O=C(O)CCCCN1C(=O)C=CC1=O | · | · | – | – | · | · | ·
O=C1CC(=O)Nc2cc(S(=O)(=O)N3CCOc4ccc(Cl)cc43)ccc2N1 | – | – | – | – | – | 45.2 | 39.8
COc1ccc([C@H]2CC(=O)C[C@@H](CCn3cc(C(C)C)nn3)O2)cc1 | · | · | – | – | · | · | ·
NS(=O)(=O)c1ccc2nc(NC(=O)Nc3ccc(F)cc3)sc2c1 | – | – | – | – | – | – | ·
COc1ccc2nc(-n3c(O)c(C4=c5ccccc5=NC4=O)[nH]c3=S)sc2c1 | – | – | – | – | – | 60 | 40
CCOC(=O)C1=C(C(=O)OCC)C2N(Cc3ccc(Br)cc3)c3ccccc3[C@@]23C[C@@H](C(=O)OC)N(S(=O)(=O)c2cccs2)C3=N1 (stereo partly drawn) | · | · | – | – | · | · | ·

Assay outcomes from PubChem.
